# Test results: ChEMBL document CHEMBL1133509, “Synthetic oleanane and ursane triterpenoids with modified rings A and C: a series of highly active inhibitors of nitric oxide production in mouse macrophages” (J Med Chem, 2000); call rule not given here
# Key:
# Mus musculus [1] = species on record: Mus musculus; assay: Inhibition of nitric oxide (NO) production induced by interferon-gamma (IFN-gamma) in mouse macrophages; type: functional
# Summary of the method: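 Primary peritoneal macrophages from female CD-1 mice (5–10 weeks), harvested four days after i.p. injection of 4% thioglycollate broth. Seeded at 2 × 10^5 cells/well and incubated 48 h with 20 ng/mL recombinant mouse IFN-γ plus compound in DMSO (final ≤0.1%), with DMSO controls. Nitrite in supernatant measured by Griess reaction at 550 nm in triplicate against sodium nitrite standard curve. IC50 is the average of two experiments.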
# Mus musculus [2] = species on record: Mus musculus; assay: Evaluated for the inhibitory activity of (Nitric Oxide)NO production induced by interferon-gamma (IFN-gamma) in mouse macrophages( toxic to cells above 1 uM and is not active below 1 uM); Toxic; type: functional, cell-based
# Mus musculus [3] = species on record: Mus musculus; assay: Evaluated for the inhibitory activity of (Nitric Oxide)NO production induced by interferon-gamma (IFN-gamma) in mouse macrophages(toxic to cells above 1 uM and is not active below 1 uM); Toxic; type: functional, cell-based
Structure (SMILES),IC50 (Mus musculus [1]) [µM],further results
COC(=O)[C@]12CC[C@@H](C)[C@H](C)C1C1=CC(=O)[C@@H]3[C@@]4(C)C=CC(=O)C(C)(C)[C@@H]4CC[C@@]3(C)[C@]1(C)CC2 (stereo partly specified),8.9,
C[C@@H]1CC[C@]2(C(=O)O)CC[C@]3(C)C(=CC(=O)[C@@H]4[C@@]5(C)C=C(C#N)C(=O)C(C)(C)[C@@H]5CC[C@]43C)C2[C@H]1C (stereo partly specified),0.8,
CC1(C)CC[C@]2(C=O)CC[C@]3(C)C(=CC(=O)[C@@H]4[C@@]5(C)C=CC(=O)C(C)(C)[C@@H]5CC[C@]43C)C2C1 (stereo partly specified),3.8,
CC(=O)OC[C@]12CCC(C)(C)CC1C1=CC(=O)[C@@H]3[C@@]4(C)C=CC(=O)C(C)(C)[C@@H]4CC[C@@]3(C)[C@]1(C)CC2 (stereo partly specified),> 40,
C[C@@H]1CC[C@]2(C(=O)O)CC[C@]3(C)C(=CC[C@@H]4[C@@]5(C)CC[C@H](O)C(C)(C)[C@@H]5CC[C@]43C)C2[C@H]1C (stereo partly specified),,IC50 (Mus musculus [2]): Toxic
COC(=O)C1=C[C@]2(C)C3=CC(=O)C4C5CC(C)(C)CC[C@]5(C(=O)OC)CC[C@@]4(C)[C@]3(C)CC[C@H]2C(C)(C)C1=O (stereo partly specified),,IC50 (Mus musculus [2]): Toxic
CC1(C)CC[C@]2(CO)CC[C@]3(C)C(=CC(=O)[C@@H]4[C@@]5(C)C=CC(=O)C(C)(C)[C@@H]5CC[C@]43C)C2C1 (stereo partly specified),3,
CC1(C)CC[C@]2(C(=O)O)CC[C@]3(C)C(=CC(=O)[C@@H]4[C@@]5(C)C=CC(=O)C(C)(C)[C@@H]5CC[C@]43C)C2C1 (stereo partly specified),1.1,
COC(=O)[C@]12CCC(C)(C)CC1C1=CC[C@@H]3[C@@]4(C)C=C(C=O)C(=O)C(C)(C)[C@@H]4CC[C@@]3(C)[C@]1(C)CC2 (stereo partly specified),,IC50 (Mus musculus [3]): Toxic

# Continued, in another order:
IC50 (Mus musculus [1]) [µM],Structure (SMILES),further results
0.7,COC(=O)[C@]12CCC(C)(C)CC1C1C(=O)C=C3[C@@]4(C)C=CC(=O)C(C)(C)[C@@H]4CC[C@@]3(C)[C@]1(C)CC2 (stereo partly specified),
0.1,COC(=O)[C@]12CC[C@@H](C)[C@H](C)C1C1=CC(=O)[C@@H]3[C@@]4(C)C=C(C#N)C(=O)C(C)(C)[C@@H]4CC[C@@]3(C)[C@]1(C)CC2 (stereo partly specified),
0.1,COC(=O)[C@]12CCC(C)(C)CC1C1C(=O)C=C3[C@@]4(C)C=C(C(N)=O)C(=O)C(C)(C)[C@@H]4CC[C@@]3(C)[C@]1(C)CC2 (stereo partly specified),
2.8,COC(=O)[C@]12CCC(C)(C)CC1C1=CC(=O)[C@@H]3[C@@]4(C)C=CC(=O)C(C)(C)[C@@H]4CC[C@@]3(C)[C@]1(C)CC2 (stereo partly specified),
0.1,COC(=O)[C@]12CCC(C)(C)CC1C1C(=O)C=C3[C@@]4(C)C=C(C=O)C(=O)C(C)(C)[C@@H]4CC[C@@]3(C)[C@]1(C)CC2 (stereo partly specified),
14,COC(=O)[C@]12CCC(C)(C)CC1C1C(=O)C[C@@H]3[C@@]4(C)C=CC(=O)C(C)(C)[C@@H]4CC[C@@]3(C)[C@]1(C)CC2 (stereo partly specified),
31,COC(=O)[C@]12CCC(C)(C)CC1C1=CC[C@@H]3[C@@]4(C)C=CC(=O)C(C)(C)[C@@H]4CC[C@@]3(C)[C@]1(C)CC2 (stereo partly specified),
